Source: ChEMBL document CHEMBL3627607, “A Novel Pyrazolopyridine with in Vivo Activity in Plasmodium berghei- and Plasmodium falciparum-Infected Mouse Models from Structure-Activity Relationship Studies around the Core of Recently Identified Antimalarial Imidazopyridazines” (J Med Chem, 2015)
pIC50: −log10 of the molar value.

Key:
[1] = Selectivity index, ratio of IC50 for CHO cells to IC50 for Plasmodium falciparum NF54; assay type: toxicity, cell-based; details: hamster, read-out: Ratio IC50
Rattus norvegicus = experiment: Half life in rat at 5 mg/kg, iv; assay type: ADME, organism-based; details: in vivo
[2] = Cmax in Plasmodium falciparum 3D7 infected in non-myelodepleted NOD-SCID IL2Rgammanull mouse engrafted with human erythrocytes at 0.1 mg/kg, po; assay type: ADME, organism-based; parameters: dose 0.1 mg/kg, route oral; details: in vivo
Procedure, shortened: (§1)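 Engrafted NSG (scid IL2Rgc null) mice infected with P. falciparum were given one oral dose per day for four days. Blood was sampled to measure parent and its sulfone metabolite.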

[3] = Cmax in Plasmodium falciparum 3D7 infected in non-myelodepleted NOD-SCID IL2Rgammanull mouse engrafted with human erythrocytes at 1.5 mg/kg, po; assay type: ADME, organism-based; parameters: dose 1.5 mg/kg, route oral; details: in vivo; procedure, shortened: as §1
Blood [4] = experiment: Drug metabolism in rat blood assessed as metabolite formation from sulfone oxidation on pyridine core and phenyl ring at 20 mg/kg, po and 5 mg/kg, iv by LC-MS/MS analysis; assay type: ADME, organism-based; details: in vivo
Procedure, shortened: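 Metabolites identified by LC-ESI-MS/MS in blood samples from the rat PK study (oral and intravenous dosing).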

[5] = Tmax in Plasmodium falciparum 3D7 infected in non-myelodepleted NOD-SCID IL2Rgammanull mouse engrafted with human erythrocytes at 1.5 mg/kg, po; assay type: ADME, organism-based; details: in vivo
Procedure, shortened: (§2)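 Humanized NSG mice infected with P. falciparum received one oral dose per day for 4 consecutive days. Blood was sampled for exposure, with levels of both parent and its main active metabolite measured. Tmax was taken from the blood concentration–time profile after oral dosing.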

[6] = Tmax in Plasmodium falciparum 3D7 infected in non-myelodepleted NOD-SCID IL2Rgammanull mouse engrafted with human erythrocytes at 0.1 mg/kg, po; assay type: ADME, organism-based; details: in vivo; procedure, shortened: as §1
Blood [7] = experiment: Drug metabolism in mouse assessed as 5-(3-(Cyclopropylsulfonyl)phenyl)-3-(4-(methylsulfonyl)-phenyl)pyrazolo[1,5-a]pyridine level in blood at 50 mg/kg, po after 1 hr; assay type: ADME, organism-based; details: in vivo, read-out: Drug metabolism
Procedure, shortened: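 Snapshot whole-blood levels of parent and its sulfone metabolite at 1, 4 and 24 h after the first 50 mg/kg oral dose. Samples came from the P. berghei-infected efficacy mice, dosed in HPMC suspension vehicle.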

Liver microsome = experiment: Drug metabolism in rat liver microsomes assessed as 5-(3-(Cyclopropylsulfonyl)phenyl)-3-(4-(methylsulfonyl)-phenyl)pyrazolo[1,5-a]pyridine formation at 10 uM after 1 hr by LC-MS/MS analysis; assay type: ADME
Procedure, shortened: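 Metabolites identified by LC-ESI-MS/MS after in vitro incubation with rat liver microsomes.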

[8] = Metabolic stability of the compound in mouse liver microsomes assessed as compound remaining at 0.1 uM after 30 mins by LC-MS/MS analysis; assay type: ADME; details: 0.5 h
[9] = Cmax in Plasmodium falciparum 3D7 infected in non-myelodepleted NOD-SCID IL2Rgammanull mouse engrafted with human erythrocytes at 10 mg/kg, po; assay type: ADME, organism-based; parameters: dose 10 mg/kg, route oral; details: in vivo; procedure, shortened: as §1
[10] = Tmax in Plasmodium falciparum 3D7 infected in non-myelodepleted NOD-SCID IL2Rgammanull mouse engrafted with human erythrocytes at 10 mg/kg, po; assay type: ADME, organism-based; details: in vivo; procedure, shortened: as §2
Plasmodium falciparum = experiment: Antiplasmodial activity against drug sensitive Plasmodium falciparum NF54 infected in human erythrocytes after 48 hrs by [3H]-hypoxanthine incorporation assay; assay type: functional, organism-based
[11] = Oral bioavailability in rat at 15 mg/kg; assay type: ADME, organism-based; details: in vivo
[12] = AUC (0 to 8 hrs) in Plasmodium falciparum 3D7 infected in non-myelodepleted NOD-SCID IL2Rgammanull mouse engrafted with human erythrocytes at 1.5 mg/kg, po; assay type: ADME, organism-based; parameters: dose 1.5 mg/kg, time < 8 hr, route oral; details: in vivo; procedure, shortened: as §1

C[S+]([O-])c1ccc(-c2cnn3ccc(-c4cccc(S(=O)(=O)C5CC5)c4)cc23)cc1 (stereo not given)
selectivity ratio [1]: > 1000 | t1/2 (Rattus norvegicus): 162 min | Cmax [2]: 2 ng/mL | Cmax [3]: 30 ng/mL | Drug metabolism (Blood [4]): metabolite_detected | Tmax [5]: 30 min | Tmax [6]: 15 min | concentration (Blood [7]): 7.9 µM | Drug metabolism (Liver microsome): metabolite_detected | Stability [8]: Stable | Cmax [9]: 50 ng/mL | Tmax [10]: 120 min | pIC50 (Plasmodium falciparum): 8.22 | bioavailability [11]: 14% | AUC(0-t) at 8 h [12]: 40.5 ng·h/mL
